A short description of assay [1]: Antitumor activity against mouse early Lewis lung carcinoma allografted in BDF1 mouse assessed as increase in host life span at 26 mg/kg, ip administered as single dose on 1 or 2 days post-tumor implantation. It is filed as functional. The settings on record: route intraperitoneal. Put shortly: (§1)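 BDF1 mice (C57Blk/6 × DBA/2) implanted sc by trocar with ~40 mg Lewis lung tumor fragments from bacteriologically sterile donor tumors. Single ip dose on day 1 or 2, as a solution or suspension in water (CMC or gum acacia) or saline (HPC or Tween 80). Read-out is […]. Same-dose toxicity controls were run in nontumor-bearing mice.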

Assay [2] can be described thus: Antitumor activity against mouse early Lewis lung carcinoma allografted in BDF1 mouse assessed as increase in host life span at 34 mg/kg, ip administered as single dose on 1 or 2 days post-tumor implantation. It is filed as functional. As to conditions: route intraperitoneal. Put shortly: as §1
The nature of assay [3]: Antitumor activity against mouse advanced Lewis lung carcinoma allografted in BDF1 mouse assessed as increase in host life span at 26 mg/kg, ip administered as single dose on 7th day post-tumor implantation. The assay is classed as functional. As to conditions: route intraperitoneal. Put shortly: (§2)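 BDF1 mice (C57Blk/6 × DBA/2) implanted sc by trocar with about 40 mg Lewis lung tumor fragments from bacteriologically sterile donors. Advanced-disease groups held tumors of about 400 mg by day 6-7, sized by caliper (w = ab²/2). Single ip injection on day 7, in water or saline vehicle, at or below the LD10 in normal mice. Tumors measured at least twice weekly.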

A short description of assay [4]: Antitumor activity against mouse early Lewis lung carcinoma allografted in BDF1 mouse assessed as time delay in tumor growth at 26 mg/kg, ip administered as single dose on 1 or 2 days post-tumor implantation. The assay is classed as functional. The settings on record: route intraperitoneal. Put shortly: (§3)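 BDF1 mice (C57Blk/6 × DBA/2) implanted sc by trocar with ~40 mg Lewis lung tumor fragments from bacteriologically sterile donors. A single ip dose was given on day 1 or 2, as a solution or suspension in water or saline with suspending agent, at ≤0.5 ml. Tumors were measured by caliper at least twice weekly, with weight = ab²/2. Delay was taken as the days for the tumor to reach 1 g.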

The nature of assay [5]: Antitumor activity against mouse early Lewis lung carcinoma allografted in BDF1 mouse assessed as time delay in tumor growth at 34 mg/kg, ip administered as single dose on 1 or 2 days post-tumor implantation. It is filed as functional. As to conditions: route intraperitoneal. In outline:
as §3

Assay [6] can be described thus: Antitumor activity against mouse early Lewis lung carcinoma allografted in ip dosed BDF1 mouse assessed as disease cure administered as single dose on 1 or 2 days post-tumor implantation measured for 80 days post-drug treatment. The assay is classed as functional. In outline: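 BDF1 mice implanted sc by trocar with ~40 mg Lewis lung fragments from sterile donor tumors. A single ip dose was given on day 1 or 2 after implant, in water or saline vehicle. Cures were scored in animals observed for at least 80 days after treatment. Drug-toxicity controls were matched non-tumor-bearing mice monitored for body weight and deaths.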

Assay [7] in a line: Ratio of ED50 for antitumor activity against mouse L1210 cells allografted in ip dosed mouse to LD10 for mouse.
In assay [8] the test system is Mus musculus. Kind of assay: Antitumor activity against mouse advanced Lewis lung carcinoma allografted in ip dosed BDF1 mouse assessed as complete regression of established tumor administered as single dose on day 6 or 7 post-tumor implantation. The assay is classed as functional, organism-based. In outline: (§4)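 BDF1 mice (C57Blk/6 × DBA/2) implanted sc by trocar with Lewis lung tumor fragments of about 40 mg, taken only from bacteriologically sterile donor tumors. Mice bearing tumors of about 400 mg (day 6-7) were selected. Each received a single ip dose on day 7, at or below the LD10 in normal mice. Groups were of 10 mice. Tumor weight was taken from calipers as w = ab²/2, measured at least twice weekly. Matched non-tumor mice served as toxicity controls.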

In assay [9] the test system is Mus musculus. Kind of assay: Antitumor activity against mouse advanced Lewis lung carcinoma allografted in ip dosed BDF1 mouse assessed as disease cure administered as single dose on day 6 or 7 post-tumor implantation. The assay is classed as functional, organism-based. Put shortly: as §4
Assay [10] is described as follows: Antitumor activity against mouse advanced Lewis lung carcinoma allografted in ip dosed BDF1 mouse assessed as increase in host lifespan administered as single dose on day 6 or 7 post-tumor implantation. It is filed as functional. Put shortly:
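Advanced Lewis lung model: about 40 mg fragments implanted sc by trocar into BDF1 mice, and mice with tumors of about 400 mg (day 6-7) selected. Tumor weight from calipers, w = ab²/2. Agent given as one ip dose in distilled water or physiological saline. Nontumor-bearing mice received matching doses as toxicity controls.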

Assay [11] is described as follows: Antitumor activity against mouse early Lewis lung carcinoma allografted in BDF1 mouse assessed as increase in host life span at 148 mg/kg, ip administered as single dose on 1 or 2 days post-tumor implantation. As to conditions: route intraperitoneal. It is filed as functional. In outline: as §1
A short description of assay [12]: Antitumor activity against mouse early Lewis lung carcinoma allografted in BDF1 mouse assessed as increase in host life span at 99 mg/kg, ip administered as single dose on 1 or 2 days post-tumor implantation. It is filed as functional. As to conditions: route intraperitoneal. Put shortly: as §1
Assay [13] is described as follows: Antitumor activity against mouse early Lewis lung carcinoma allografted in BDF1 mouse assessed as time delay in tumor growth at 148 mg/kg, ip administered as single dose on 1 or 2 days post-tumor implantation. It is filed as functional. The settings on record: route intraperitoneal. Put shortly: as §3
Assay [14] in a line: Antitumor activity against mouse early Lewis lung carcinoma allografted in BDF1 mouse assessed as time delay in tumor growth at 99 mg/kg, ip administered as single dose on 1 or 2 days post-tumor implantation. It is filed as functional. The settings on record: route intraperitoneal. In outline:
as §3

Assay [15] relates to Mus musculus. Kind of assay: Antitumor activity against mouse advanced Lewis lung carcinoma allografted in BDF1 mouse assessed as disease cure at 44 mg/kg, ip administered as single dose on 7th day post-tumor implantation measured for 80 days post-drug treatment. The assay is classed as functional, organism-based. More on the design: dose 44 mg/kg. In outline: as §4
A short description of assay [16]: Antitumor activity against mouse advanced Lewis lung carcinoma allografted in BDF1 mouse assessed as increase in host life span at 44 mg/kg, ip administered as single dose on 7th day post-tumor implantation. The settings on record: route intraperitoneal. The assay is classed as functional. Put shortly: as §2
The nature of assay [17]: Antitumor activity against mouse early Lewis lung carcinoma allografted in BDF1 mouse assessed as increase in host life span at 17 mg/kg, ip administered as single dose on 1 or 2 days post-tumor implantation. The assay is classed as functional. The settings on record: route intraperitoneal. Put shortly: as §1
Assay [18] in a line: Antitumor activity against mouse early Lewis lung carcinoma allografted in BDF1 mouse assessed as increase in host life span at 11 mg/kg, ip administered as single dose on 1 or 2 days post-tumor implantation. The assay is classed as functional. As to conditions: route intraperitoneal. Put shortly: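 Early disease: BDF1 mice carrying sc trocar implants of about 40 mg Lewis lung fragments. One ip dose given on day 1 or 2 after implant, in distilled water or saline, at ≤0.5 ml. Endpoints were % increase in life-span of dying animals and delay in days for the primary tumor to reach 1 g. Untreated controls served as reference.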

The nature of assay [19]: Antitumor activity against mouse early Lewis lung carcinoma allografted in BDF1 mouse assessed as time delay in tumor growth at 17 mg/kg, ip administered as single dose on 1 or 2 days post-tumor implantation. It is filed as functional. The settings on record: route intraperitoneal. Put shortly: as §3
Assay [20] in a line: Antitumor activity against mouse early Lewis lung carcinoma allografted in BDF1 mouse assessed as time delay in tumor growth at 11 mg/kg, ip administered as single dose on 1 or 2 days post-tumor implantation. The assay is classed as functional. The settings on record: route intraperitoneal. Put shortly: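 Sc trocar implants of about 40 mg Lewis lung fragments in BDF1 mice. A single ip injection was given on day 1 or 2, in water or physiological saline, at ≤0.5 ml. Tumor size came from caliper length and width as w = ab²/2, measured at least twice weekly. Growth delay is the extra days taken to reach 1 g, compared with untreated controls.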

In assay [21] the test system is Mus musculus. Kind of assay: Antitumor activity against mouse advanced Lewis lung carcinoma allografted in BDF1 mouse assessed as disease cure at 15 mg/kg, ip administered as single dose on 7th day post-tumor implantation measured for 80 days post-drug treatment. It is filed as functional, organism-based. More on the design: dose 15 mg/kg. Put shortly:
as §4

Assay [22] can be described thus: Antitumor activity against mouse advanced Lewis lung carcinoma allografted in BDF1 mouse assessed as increase in host life span at 15 mg/kg, ip administered as single dose on 7th day post-tumor implantation. It is filed as functional. As to conditions: route intraperitoneal. In outline:
as §2

Each structure is given as a SMILES string. The source made the active and inactive calls. The calls are words filed in the database; no cut-off is given here.

The term ILS denotes the gain in survival time of treated over control animals, in per cent.

For `O=NN(CCCl)C(=O)N[C@H]1CC[C@H](CC(=O)O)CC1`, the increase in lifespan (ILS) at 26 mg/kg in assay [1] turned out to be 34%; in assay [3] it was 24%. The ILS at 34 mg/kg in assay [2] was 23%. Moreover, the results for the Time in assay [4] and in [5] were 10 days and 11 days, respectively. For the same compound, the Activity in assay [6] was more than 50%. Moreover, the Ratio in assay [7] was 0.3. The inhibition entry in assay [8] was “inactive”. Also, the outcome in assay [9] was inactive. Moreover, in [10], the increase in lifespan (ILS) is listed as more than 25%.
`C[C@H]1CC[C@H](NC(=O)N(CCF)N=O)CC1`: in assay [11], the increase in lifespan (ILS) at 148 mg/kg stood at 0%. The increase in lifespan (ILS) at 99 mg/kg in assay [12] was determined as 34%. For the same compound, the figures for the Time in assay [13] and in assay [14] were 1.4 days and 2.6 days, respectively. For the same compound, the result in [15] and in [9] was inactive. The ILS at 44 mg/kg in assay [16] was found to be 94%. Further, the Activity in assay [6] was found to be 10%. For the same compound, in [7], the Ratio was determined as 0.6. Besides, in assay [8], the inhibition result was “Active”.
With `O=NN(CCCl)C(=O)NC1CCC(=O)NC1=O` (stereo unspecified), the ILS at 17 mg/kg in [17] turned out to be 28%. Also, the ILS at 11 mg/kg in [18] was 32%. Also, the figures for the Time in [19] and in [20] were 3.8 days and 1.4 days, respectively. Also, the outcome in assay [21] and in [9] was inactive. Further, the ILS at 15 mg/kg in assay [22] came to 49%. Besides, the Activity in assay [6] worked out at 10%. The Ratio in assay [7] came to 0.4. For the same compound, the inhibition result in assay [8] was “Active”. Moreover, in [10], the ILS is listed as more than 25%.

These data come from ChEMBL document CHEMBL3271979, “Inhibition of solid tumors by nitrosoureas. 1. Lewis lung carcinoma” (1977).
